The target in this data set is Multidrug resistance-associated protein 1 (Homo sapiens, UniProt P33527). Put plainly: Inhibition of MRP1 in human 2008/MRP1 cells assessed as potentiation of doxorubicin-induced cytotoxicity by measuring cell survival at 2 uM after 5 days by MTS assay relative to control. As to conditions: 120 h. The format is cell-based. In short, it runs like this: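 2008/MRP1 cells (retroviral human MRP1 transfectant; RPMI 1640, 10% FBS) at 4,000 per well, with 100 nM doxorubicin plus crude, unpurified click products in DMSO: 2 µM in the primary screen, 1 µM in the secondary. Incubated 5 days at 37 °C. MTS/PMS added for 2 h at 37 °C, absorbance read at 490 nm. % survival is relative to wells without DOX or product. Run in triplicate, at least three experiments.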
In general terms: Tetrazolium assays rely on reduction of a dye to a coloured formazan, in cell work by metabolically active cells.

Multidrug resistance-associated protein 1, sequence (P33527 whole entry): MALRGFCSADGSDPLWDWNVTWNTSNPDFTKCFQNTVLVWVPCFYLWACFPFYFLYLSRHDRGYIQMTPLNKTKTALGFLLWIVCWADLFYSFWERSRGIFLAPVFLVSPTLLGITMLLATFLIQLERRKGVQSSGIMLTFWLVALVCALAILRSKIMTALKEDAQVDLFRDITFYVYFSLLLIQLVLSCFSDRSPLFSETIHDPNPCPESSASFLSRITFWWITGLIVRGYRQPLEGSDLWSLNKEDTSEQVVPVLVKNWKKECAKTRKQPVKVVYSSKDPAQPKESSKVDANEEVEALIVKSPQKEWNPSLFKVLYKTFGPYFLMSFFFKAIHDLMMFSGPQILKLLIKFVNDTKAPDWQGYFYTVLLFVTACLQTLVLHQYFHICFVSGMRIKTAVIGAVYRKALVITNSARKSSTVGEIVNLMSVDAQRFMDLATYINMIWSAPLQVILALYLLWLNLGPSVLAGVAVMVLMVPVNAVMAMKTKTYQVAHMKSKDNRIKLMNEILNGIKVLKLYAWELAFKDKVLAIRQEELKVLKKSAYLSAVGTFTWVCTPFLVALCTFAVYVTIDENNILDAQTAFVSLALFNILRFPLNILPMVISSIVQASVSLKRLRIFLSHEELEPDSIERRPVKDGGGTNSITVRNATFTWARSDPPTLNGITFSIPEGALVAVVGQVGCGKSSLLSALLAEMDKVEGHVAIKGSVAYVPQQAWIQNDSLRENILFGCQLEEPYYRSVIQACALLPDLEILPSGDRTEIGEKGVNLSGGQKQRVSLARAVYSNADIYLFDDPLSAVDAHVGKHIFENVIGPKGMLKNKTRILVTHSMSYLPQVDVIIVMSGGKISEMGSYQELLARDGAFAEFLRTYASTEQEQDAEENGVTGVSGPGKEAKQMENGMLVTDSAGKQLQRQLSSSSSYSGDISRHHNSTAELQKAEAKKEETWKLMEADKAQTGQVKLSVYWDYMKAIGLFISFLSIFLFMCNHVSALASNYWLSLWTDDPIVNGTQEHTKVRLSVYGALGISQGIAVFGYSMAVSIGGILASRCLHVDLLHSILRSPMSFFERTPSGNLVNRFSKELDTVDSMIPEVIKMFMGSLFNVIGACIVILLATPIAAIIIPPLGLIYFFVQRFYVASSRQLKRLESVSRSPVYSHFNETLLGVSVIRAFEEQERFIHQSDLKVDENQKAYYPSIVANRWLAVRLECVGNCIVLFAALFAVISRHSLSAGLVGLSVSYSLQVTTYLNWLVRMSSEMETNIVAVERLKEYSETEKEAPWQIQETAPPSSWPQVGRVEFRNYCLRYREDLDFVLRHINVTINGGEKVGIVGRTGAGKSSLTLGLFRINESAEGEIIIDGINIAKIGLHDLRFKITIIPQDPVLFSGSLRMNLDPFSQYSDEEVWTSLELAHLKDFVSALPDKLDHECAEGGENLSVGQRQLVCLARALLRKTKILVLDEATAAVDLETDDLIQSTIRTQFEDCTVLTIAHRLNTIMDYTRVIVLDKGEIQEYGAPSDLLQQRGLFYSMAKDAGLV

As to `Cc1ccc(C(=O)/C=C/c2ccc(OCCCCc3cn(CCOCCOc4ccc5c(=O)cc(-c6ccccc6)oc5c4)nn3)cc2)c(O)c1`, the Survival is 62%. With `O=c1cc(-c2ccccc2)oc2cc(OCCCc3cn(CCOCCOc4ccc(-c5oc6ccccc6c(=O)c5OCc5ccccc5)cc4)nn3)ccc12`, the Survival came to 51%.

Take `CCc1ccc(O)c(C(=O)/C=C/c2ccc(OCCCCc3cn(CCOCCOc4cccc(-c5oc6ccccc6c(=O)c5OCc5ccccc5)c4)nn3)cc2)c1`: the Survival was found to be 85%. With `Cc1ccc2oc(-c3ccc(OCCOCCOCCn4cc(COCCOc5ccc6c(=O)cc(-c7ccccc7)oc6c5)nn4)cc3)cc(=O)c2c1`, the Survival turned out to be 54%. Regarding `O=c1cc(-c2ccccc2)oc2cc(OCCOCCOCCn3cc(-c4ccc(-c5cn(CCOCCOCCOc6ccc7c(=O)cc(-c8ccccc8)oc7c6)nn5)cc4)nn3)ccc12`, the Survival is 88%. In the case of `O=c1[nH]c(-c2ccc(OCCCc3cn(CCOCCOc4ccc(-c5oc6ccccc6c(=O)c5OCc5ccccc5)cc4)nn3)cc2)nc2ccccc12`, the Survival is reported as 64%. Take `COc1cccc(COc2c(-c3ccc(OCCCCc4cn(CCOCCOCCOc5ccc6c(=O)cc(-c7ccccc7)oc6c5)nn4)cc3)oc3ccccc3c2=O)c1`: the Survival came out at 78%. For `COCOc1cc(OCc2ccccc2)c2c(=O)cc(-c3ccc(OCCCc4cn(CCOCCOc5ccc(-c6cc(=O)c7cc(F)ccc7o6)cc5)nn4)cc3)oc2c1`, the Survival was 63%.

Consider `CCc1ccc(O)c(C(=O)/C=C/c2ccc(OCCCCc3cn(CCOCCOc4ccc(-c5oc6ccccc6c(=O)c5OCc5ccccc5)cc4)nn3)cc2)c1`, for which the Survival is 69%. The value for `C#CCCCOc1ccc2c(=O)cc(-c3ccccc3)oc2c1` was 85%; that for `Cc1ccc(O)c(C(=O)/C=C/c2ccc(OCCCCc3cn(CCOCCOc4cccc(-c5oc6ccccc6c(=O)c5OCc5ccccc5)c4)nn3)cc2)c1` was 78%; that for `Cc1ccc(C(=O)/C=C/c2ccc(OCCCCc3cn(CCOc4cccc5c(=O)cc(-c6ccccc6)oc45)nn3)cc2)c(O)c1` was 75%. Take `O=c1cc(-c2ccc(OCCOCCn3cc(CN(Cc4cn(CCOCCOc5ccc(-c6cc(=O)c7ccccc7o6)cc5)nn4)Cc4cn(CCOCCOc5ccc(-c6cc(=O)c7ccccc7o6)cc5)nn4)nn3)cc2)oc2ccccc12`: the Survival came to 82%.

On to `O=c1cc(-c2ccccc2)oc2cc(OCCOCc3cn(CCOCCOCCOc4ccc(-c5cc(=O)c6cc(F)ccc6o5)cc4)nn3)ccc12`, for which the Survival is 53%. Turning to `O=c1cc(-c2ccccc2)oc2cc(OCCCCc3cn(CCOCCOc4cccc(-c5oc6ccccc6c(=O)c5OCc5ccccc5)c4)nn3)ccc12`, the Survival was found to be 62%. With `Cc1ccc(O)c(C(=O)/C=C/c2ccc(OCCCCc3cn(CCOCCOc4ccc(-c5oc6ccccc6c(=O)c5OCc5ccccc5)cc4)nn3)cc2)c1`, the Survival came out at 68%. Turning to `O=c1cc(-c2ccc(OCCCc3cn(CCOCCOCCOc4ccc(-c5oc6ccccc6c(=O)c5OCc5ccccc5)cc4)nn3)cc2)oc2ccc(F)cc12`, the Survival was determined as 75%. In the case of `O=c1cc(-c2ccc(OCCCc3cn(CCOCCOc4ccc(-c5cc(=O)c6cc(F)ccc6o5)cc4)nn3)cc2)oc2ccc(F)cc12`, the Survival was found to be 74%. Turning to `O=c1cc(-c2ccccc2)oc2cc(OCCn3cc(-c4ccc(-c5cn(CCOc6ccc7occ(-c8ccccc8)c(=O)c7c6)nn5)cc4)nn3)ccc12`, the Survival turned out to be 87%. For the molecule `Cc1ccc2oc(-c3ccc(OCCOCCOCCn4cc(CNc5ccccc5)nn4)cc3)cc(=O)c2c1`, the Survival is given as 86%.

As for `CN(CCN(C)Cc1cn(CCOCCOCCOc2ccc3c(=O)cc(-c4ccccc4)oc3c2)nn1)Cc1cn(CCOCCOCCOc2ccc3c(=O)cc(-c4ccccc4)oc3c2)nn1`, the Survival came to 88%.

Consider `O=c1cc(-c2ccc(OCCOCCn3cc(-c4cccc(-c5cn(CCOCCOc6ccc(-c7cc(=O)c8cc(F)ccc8o7)cc6)nn5)c4)nn3)cc2)oc2ccc(F)cc12`, for which the Survival was 74%. The value for `Cc1ccc(O)c(C(=O)/C=C/c2ccc(OCCCCc3cn(CCOCCOCCOc4ccc(-c5oc6ccccc6c(=O)c5OCc5ccccc5)cc4)nn3)cc2)c1` was 76%; that for `O=c1c(OCc2ccccc2)c(-c2cccc(OCCOCCn3cc(CN4CCN(Cc5cn(CCOCCOc6cccc(-c7oc8ccccc8c(=O)c7OCc7ccccc7)c6)nn5)CC4)nn3)c2)oc2ccccc12` was 84%. For the molecule `O=c1c(OCc2ccccc2)c(-c2ccc(OCCOCCn3cc(CNc4ccccc4)nn3)cc2)oc2ccccc12`, the Survival was 91%.

Turning to `O=C(/C=C/c1ccc(OCCCCc2cn(CCOCCOCCOc3ccc(-c4oc5ccccc5c(=O)c4OCc4ccccc4)cc3)nn2)cc1)c1ccc(F)cc1O`, the Survival came to 68%. Regarding `C#CCCN1C(=O)c2ccccc2C1=O`, the Survival is reported as 83%. As for `O=c1cc(-c2ccc(OCCOCCn3cc(CN4CCN(Cc5cn(CCOCCOc6ccc(-c7cc(=O)c8ccccc8o7)cc6)nn5)CC4)nn3)cc2)oc2ccccc12`, the Survival is reported as 116%.

In the case of `COc1cccc(COc2c(-c3ccc(OCCOCCn4cc(CCCOc5ccc(-c6cc(=O)c7ccccc7o6)cc5)nn4)cc3)oc3ccccc3c2=O)c1`, the Survival amounted to 68%. For `Cc1ccc(O)c(C(=O)/C=C/c2ccc(OCCCCc3cn(CCOCCOc4ccc5c(=O)cc(-c6ccccc6)oc5c4)nn3)cc2)c1`, the Survival was 73%. Consider `COc1cccc(COc2c(-c3ccc(OCCCCc4cn(CCOc5cccc6c(=O)cc(-c7ccccc7)oc56)nn4)cc3)oc3ccccc3c2=O)c1`, for which the Survival is reported as 51%. On to `Cc1ccc(O)c(C(=O)/C=C/c2ccc(OCCCCc3cn(CCOCCOCCOc4ccc5c(=O)cc(-c6ccccc6)oc5c4)nn3)cc2)c1`, for which the Survival was found to be 84%.

For the molecule `[N-]=[N+]=NCCOCCOCCOc1ccc(-c2cc(=O)c3ccccc3o2)cc1`, the Survival came to 85%. Turning to `Cc1ccc(C(=O)/C=C/c2ccc(OCCCCc3cn(CCOCCOCCOc4ccc5c(=O)cc(-c6ccccc6)oc5c4)nn3)cc2)c(O)c1`, the Survival was 72%. As to `O=c1cc(-c2ccccc2)oc2cc(OCCCCc3cn(CCOCCOc4ccc(-c5cc(=O)c6cc(F)ccc6o5)cc4)nn3)ccc12`, the Survival is given as 52%.

In the case of `CCc1ccc(O)c(C(=O)/C=C/c2ccc(OCCCCc3cn(CCOc4cccc5c(=O)cc(-c6ccccc6)oc45)nn3)cc2)c1`, the Survival is given as 86%. To `COc1cccc(COc2c(-c3ccc(OCCOCCn4cc(CN(Cc5cn(CCOCCOc6ccc(-c7oc8ccccc8c(=O)c7OCc7cccc(OC)c7)cc6)nn5)Cc5cn(CCOCCOc6ccc(-c7oc8ccccc8c(=O)c7OCc7cccc(OC)c7)cc6)nn5)nn4)cc3)oc3ccccc3c2=O)c1` belongs 86%; to `C#CCCCOc1ccc(-c2cc(=O)c3ccc(F)cc3o2)cc1`, 79%. The value for `COc1cccc(COc2c(-c3ccc(OCCCCc4cn(CCOCCOc5cccc(-c6oc7ccccc7c(=O)c6OCc6ccccc6)c5)nn4)cc3)oc3ccccc3c2=O)c1` was 75%. As to `COc1cccc(COc2c(-c3ccc(OCCOCCN=[N+]=[N-])cc3)oc3ccccc3c2=O)c1`, the Survival amounted to 57%. As for `O=c1cc(-c2ccc(OCCOCCOCCn3cc(CN(Cc4ccccc4)Cc4cn(CCOCCOCCOc5ccc(-c6cc(=O)c7cc(F)ccc7o6)cc5)nn4)nn3)cc2)oc2ccc(F)cc12`, the Survival came to 54%.

Take `O=c1cc(-c2ccccc2)oc2cc(OCCOCCOCCn3cc(CN4CCN(Cc5cn(CCOCCOCCOc6ccc7c(=O)cc(-c8ccccc8)oc7c6)nn5)CC4)nn3)ccc12`: the Survival is listed as 89%. To `O=c1cc(-c2ccc(OCCOCCOCCn3cc(CCCCOc4ccc5c(=O)cc(-c6ccccc6)oc5c4)nn3)cc2)oc2ccccc12` belongs 57%; to `O=c1cc(-c2ccc(OCCOCCOCCn3cc(-c4ccc(-c5cn(CCOCCOCCOc6ccc(-c7cc(=O)c8cc(F)ccc8o7)cc6)nn5)cc4)nn3)cc2)oc2ccc(F)cc12`, 83%; to `O=Cc1ccc(OCCCCc2cn(CCOCCOCCOc3ccc4c(=O)cc(-c5ccccc5)oc4c3)nn2)cc1`, 81%. As for `O=c1cc(-c2ccc(OCCOCCOCCn3cc(-c4cccc(-c5cn(CCOCCOCCOc6ccc(-c7cc(=O)c8ccccc8o7)cc6)nn5)c4)nn3)cc2)oc2ccccc12`, the Survival was 85%. Take `O=c1cc(-c2ccccc2)oc2cc(OCCN(Cc3ccccc3)Cc3cn(CCOCCOCCOc4ccc(-c5oc6ccccc6c(=O)c5OCc5ccccc5)cc4)nn3)ccc12`: the Survival was determined as 65%. As to `CN(CCN(C)Cc1cn(CCOCCOCCOc2ccc(-c3oc4ccccc4c(=O)c3OCc3ccccc3)cc2)nn1)Cc1cn(CCOCCOCCOc2ccc(-c3oc4ccccc4c(=O)c3OCc3ccccc3)cc2)nn1`, the Survival stood at 84%. `O=C(/C=C/c1ccc(OCCCCc2cn(CCOCCOc3cccc(-c4oc5ccccc5c(=O)c4OCc4ccccc4)c3)nn2)cc1)c1ccc(F)cc1O`: the Survival stood at 68%. `COc1cccc(COc2c(-c3ccc(OCCCCc4cn(CCOCCOCCOc5ccc(-c6cc(=O)c7ccccc7o6)cc5)nn4)cc3)oc3ccccc3c2=O)c1`: the Survival is recorded as 58%. With `O=c1cc(-c2ccc(OCCOCCn3cc(-c4ccc(-c5cn(CCOCCOc6ccc(-c7cc(=O)c8cc(F)ccc8o7)cc6)nn5)cc4)nn3)cc2)oc2ccc(F)cc12`, the Survival was 77%. For `O=C1c2ccccc2C(=O)N1CCc1cn(CCOCCOc2ccc3c(=O)cc(-c4ccccc4)oc3c2)nn1`, the Survival worked out at 51%. Take `O=c1cc(-c2ccc(OCCOCCOCCn3cc(CCCOc4ccc(-c5cc(=O)c6cc(F)ccc6o5)cc4)nn3)cc2)oc2ccccc12`: the Survival is 79%. In the case of `CCc1ccc(O)c(C(=O)/C=C/c2ccc(OCCCCc3cn(CCOCCOc4ccc(-c5oc6ccccc6c(=O)c5OCc5cccc(OC)c5)cc4)nn3)cc2)c1`, the Survival was 76%.

As for `CN(CCN(C)Cc1cn(CCOCCOc2ccc3oc(-c4ccccc4)cc(=O)c3c2)nn1)Cc1cn(CCOCCOc2ccc3c(=O)cc(-c4ccccc4)oc3c2)nn1`, the Survival is 99%.

Take `C#CCCCOc1ccc(-c2cc(=O)c3ccccc3o2)cc1`: the Survival stood at 74%.

(Values after ChEMBL document CHEMBL4257575, “Discovery of Novel Flavonoid Dimers To Reverse Multidrug Resistance Protein 1 (MRP1, ABCC1) Mediated Drug Resistance in Cancers Using a High Throughput Platform with "Click Chemistry"” (J Med Chem, 2018).)
